In PubChem BioAssay AID651943 (The Scripps Research Institute Molecular Screening Center, 2012) one finds IC50 data, which are given here for 6 molecules.

Active and inactive are the calls of the source.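 The calls were made as follows: active = bacterial viability inhibition with half-maximal concentration IC50 at or below 10 µM; inactive = the rest.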

The test system of the experiment is E. coli V66 growth, OD600 absorbance, 18 h. The experiment is described as follows: bacterial growth inhibition, late-stage follow-up, counter-screen for AddAB helicase-nuclease inhibitor project, absorbance, dose response, round 2 (AID 651943). The essentials: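 Assay system: uninfected E. coli strain V66, RecBCD+; Medium: cation-adjusted Mueller Hinton broth, 0.1% glycerol; Incubation: 18 h bacterial growth with compound at 37 °C; Signal: OD600 absorbance; Dosing: 10 concentrations, 1:3 steps, highest 118.6 µM.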

Take `CCn1cc(C(=O)O)c(=O)c2cnc(N3CCN(C(=S)NCc4ccccc4)CC3)nc21`: the IC50 was > 119 µM (inactive). Turning to `CCn1cc(C(=O)O)c(=O)c2cnc(N3CCN(C(=S)Nc4ccc(Cl)cc4)CC3)nc21`, the IC50 was > 39.5 µM (inactive). Next, `CCn1cc(C(=O)O)c(=O)c2cnc(N3CCN(C(=S)Nc4ccccc4F)CC3)nc21`: > 119 µM (inactive).

In the case of `CCn1cc(C(=O)O)c(=O)c2cnc(N3CCN(C(=S)Nc4ccccc4OC)CC3)nc21`, the IC50 was > 119 µM (inactive). Next, `CCn1cc(C(=O)O)c(=O)c2cnc(N3CCN(C(=S)NC(=O)c4cccc(C)c4)CC3)nc21`: > 39.5 µM (inactive); `CCn1cc(C(=O)O)c(=O)c2cnc(N3CCN(C(=S)Nc4cccc(C(F)(F)F)c4)CC3)nc21`: 34.4 µM (inactive).
